Source: PubChem (SRMLSC)
The full list was thinned out, with hits kept by preference.
H69AR growth 86K – blocks growth of human H69AR lung tumor cells. H69AR lung tumor viability, ATP luminescence, 72 h; stronger effect = lower value. 6% of 85,000 active. AID 598. viability, % at 10 µM;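 active means viability at or below 40%; inactive means viability above 40%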;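 further: multidrug resistant small cell line overexpressing MRP-1 efflux transporter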
HCT116 PTEN-null – growth suppressors of cells with PTEN tumor suppressor deletion; HCT116 PTEN-null viability, CellTiter-Glo, 60 h; stronger effect = lower value; viability, % at 10 µM; 1.2% of 140,000 active; AID 827;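 active means viability at or below a set limit, 4 SD under the median of all tested compounds, cut at about 3.7% in these data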;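 further: PTEN knockout HCT116 line with beta catenin targeted HCT116 as companion control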
Lung fibro prol – blocks proliferation of human lung fibroblasts; LL 47 human lung fibroblast viability, ATP luminescence; stronger effect = lower value; viability, % at 10 µM; AID 719; 1.1% of 85,000 active;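 active means viability at or below 50% in the single dose screen; inactive means viability above 50%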;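 further: compound exposure lasted 72 h before the ATP readout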
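Times – overnight cell rest, 72 h compound treatment at 37 °C · Test system – human lung fibroblast line LL 47, low passage · Amount – 1,150 cells in each well · Controls – cell-only wells, no compound · Doses – 0.1% DMSO in all compound wells · Measured by – CellTiter-Glo luminescence · Buffer or medium – IMEM plus 15% FBS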
HUVEC prolif 384 – human endothelial cell proliferation inhibition. AID 648. 1.1% of 86,000 active. viability, % at 10 µM (by protocol). HUVEC proliferation, CellTiter-Glo luminescence, 72 h; stronger effect = lower value;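 active means viability at or below 30%; inactive means viability above 30%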
HCT116 bCat-KO – beta-catenin-lacking colon tumor cell growth suppression | HCT116 beta-catenin knockout viability, CellTiter-Glo, 60 h; stronger effect = lower value | viability, % at 10 µM | 1.5% of 140,000 active;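 active means viability at or under a set limit, the compound median less 4 SD, cut at about 6% in these data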
Large screens that a line does not name were inactive.

COc1ccc(-c2oc3ncnc(NCCCN4CCOCC4)c3c2-c2ccc(OC)cc2)cc1	H69AR growth 86K 5.7
COC(=O)c1cn(CC(=O)N2C(C)CCCC2C)c2ccccc12 (stereo not drawn)	none
COC(=O)Cc1cc(=O)[nH]c(/N=C(/NC(=O)c2ccccc2)Nc2ccccc2C)n1	none (no result: HCT116 PTEN-null, HCT116 bCat-KO)
Cc1ccc(S(=O)(=O)Oc2ccc3c(c2)O/C(=C\c2cccnc2)C3=O)cc1	H69AR growth 86K 24.6
NC(=O)NC(=O)CSc1nc(-c2ccccc2)c(-c2ccccc2)n1CC1CCCO1 (stereo not drawn)	H69AR growth 86K 36
N/C(=N\OC(=O)c1ccc(Cl)cc1)c1nonc1N	none (no result: H69AR growth 86K, Lung fibro prol, HUVEC prolif 384)
COc1ccc(OC)c(/C=N/c2oc(-c3ccco3)c(-c3ccco3)c2C#N)c1	HCT116 bCat-KO 3.5
Cc1cc(C)cc(OCC(=O)Nc2ccccc2C(=O)NCc2ccco2)c1	none
Cc1ccc(-c2cc(C(=O)Nc3cccnc3)c3ccccc3n2)o1	none
CC(C)Cn1c(=O)c2c(nc3n2CCCN3CCc2ccccc2)n(C)c1=O	H69AR growth 86K 34
COC(=O)/C(=C/c1ccco1)NC(=O)c1ccco1	none (no result: H69AR growth 86K, Lung fibro prol, HUVEC prolif 384)
Cc1cc(C)nc(NC(=O)c2ccc([N+](=O)[O-])o2)n1	HCT116 bCat-KO 4.2 (no result: H69AR growth 86K, Lung fibro prol, HUVEC prolif 384)
CC(C)Cn1c(=O)c(C(=O)Nc2ccccc2S(N)(=O)=O)c(O)c2ccccc21	none (no result: H69AR growth 86K, Lung fibro prol, HUVEC prolif 384)
Cn1c(=O)[nH]c(=O)c2c1nc(N1CCN(Cc3ccccc3)CC1)n2CCCc1ccccc1	HCT116 bCat-KO 5.6
COc1ccccc1NC(=O)c1ccc(-c2ccc(Br)cc2)o1	H69AR growth 86K 19
CCN1C/C(=C/c2cccc([N+](=O)[O-])c2)C(=O)/C(=C/c2cccc([N+](=O)[O-])c2)C1	HCT116 PTEN-null 1.6, HCT116 bCat-KO 1.7 (no result: H69AR growth 86K, Lung fibro prol, HUVEC prolif 384)
O=C1CCCCCN1Sc1ccccc1	H69AR growth 86K 3.0
O=C(CN1CCN(S(=O)(=O)c2ccccc2)CC1)Nc1ccccc1C(=O)c1ccccc1	none (no result: H69AR growth 86K, Lung fibro prol, HUVEC prolif 384)
Cc1ccc(N=Cc2nc(-c3ccco3)oc2O)cc1	none
O=C(Oc1oc(-c2ccco2)nc1C=Nc1ccccc1)c1ccco1	H69AR growth 86K 39
COc1ccc(OC)c(C(=O)C2COC(=O)C2)c1 (stereo not drawn)	H69AR growth 86K 26
Cc1ccc2c(c1)NC(=O)C(CC(=O)NCCCN1CCN(c3cc(Cl)ccc3C)CC1)O2 (stereo not drawn)	HUVEC prolif 384 2.9, HCT116 bCat-KO 5.8
O=C(c1cc2nc(-c3ccccc3)cc(-c3ccccc3)n2n1)N1CCN(C(=O)c2ccco2)CC1	H69AR growth 86K 25
Cc1nn2c(N3CCN(C(=O)c4ccco4)CC3)cc(C(C)(C)C)nc2c1-c1ccc(Cl)cc1	none (no result: H69AR growth 86K, Lung fibro prol, HUVEC prolif 384)
CCOC(=O)c1c(NC(=O)c2cc(-c3ccc(Cl)s3)nc3ccccc23)sc(C(N)=O)c1C	HCT116 PTEN-null 1.2, HCT116 bCat-KO 3.6 (no result: H69AR growth 86K, Lung fibro prol, HUVEC prolif 384)
COc1ccc(-c2oc3ncn(CCN4CCOCC4)c(=N)c3c2-c2ccc(OC)cc2)cc1	H69AR growth 86K 16
O=C(Cn1nnc(-c2ccncc2)n1)N(C1CCCCC1)C1CCCCC1	none
N=c1c2c(-c3ccccc3)c(-c3ccccc3)n(Cc3ccco3)c2ncn1CCCn1ccnc1	HCT116 PTEN-null 2.1, HCT116 bCat-KO 2.2 (no result: H69AR growth 86K, Lung fibro prol, HUVEC prolif 384)
Cc1nc2c(-c3ccccc3)c(C)nn2c(C)c1CCC(=O)NCc1ccco1	none
Cc1csc(NC(=O)CSc2nnc(NC(=O)COc3ccccc3)s2)n1	none (no result: H69AR growth 86K, Lung fibro prol, HUVEC prolif 384)
CC(C)(C)c1ccc(CNc2ccc([N+](=O)[O-])cn2)cc1	none (no result: H69AR growth 86K, Lung fibro prol, HUVEC prolif 384)
COc1cccc(-c2nc(CS(=O)(=O)CC(=O)Nc3cccc(C)c3C)c(C)o2)c1	H69AR growth 86K 1.5
c1ccc(-c2cn3c4c(sc3n2)CCCC4)cc1	H69AR growth 86K 21.4
CCn1c(=N)n(CC(=O)c2cccc([N+](=O)[O-])c2)c2ccccc21	none (no result: H69AR growth 86K, Lung fibro prol, HUVEC prolif 384)
COc1cc(Cl)c(C)cc1NC(=O)COC(=O)/C=C/c1c(C)nn(C2CCS(=O)(=O)C2)c1Cl (stereo not drawn)	H69AR growth 86K 32.8
O=C(NCc1cn2ccsc2n1)c1cccs1	none
COc1cccc2c1C(=O)c1c(O)c3c(c(O)c1C2=O)C[C@@](O)(C(=O)CO)C[C@@H]3O[C@H]1C[C@H](N)[C@H](O)[C@H](C)O1	HCT116 bCat-KO 4.1 (no result: H69AR growth 86K, Lung fibro prol, HUVEC prolif 384)
O=C(Nc1cccc2cccnc12)c1ccc(Br)o1	H69AR growth 86K 37
Cc1ccc(C)c(C(=O)NCc2ccncc2)c1	none
O=c1[nH]c(=O)n(Cc2ccccc2)c2nc(-c3ccc(Oc4ccc(F)cc4)c([N+](=O)[O-])c3)n(CCO)c12	HCT116 PTEN-null 1.1, HCT116 bCat-KO 0.8 (no result: H69AR growth 86K, Lung fibro prol, HUVEC prolif 384)
C=CCn1c(SCc2csc(C)n2)nc2sc3c(c2c1=O)CCCC3	none
N#Cc1ccc(-c2ccc(F)cc2)nc1Oc1ccc(Cl)c(Cl)c1	HCT116 PTEN-null 1.7, HCT116 bCat-KO 2.0 (no result: H69AR growth 86K, Lung fibro prol, HUVEC prolif 384)
Cc1ccc(NCC(=O)N/N=C\C(Br)=C\c2ccccc2)cc1	HCT116 PTEN-null 2.7, HCT116 bCat-KO 2.6
CC(C)NS(=O)(=O)c1ccc(NC(=O)NC2CCCCC2)cc1	none (no result: H69AR growth 86K, Lung fibro prol, HUVEC prolif 384)
c1ccc2c(c1)oc1c(NCCCn3ccnc3)ncnc12	none
Nc1cc(Br)c(N)c(Br)c1	H69AR growth 86K 23
O=C(O)C1CCCN1C(=O)OCc1ccccc1 (stereo not drawn)	none
COc1cccc(NC2=Nc3cccc4cccc2c34)c1	none (no result: H69AR growth 86K, Lung fibro prol, HUVEC prolif 384)
O=C(COc1ccc(Cl)cc1Cl)Nc1c(-c2cccs2)nc2ccccn12	none (no result: H69AR growth 86K, Lung fibro prol, HUVEC prolif 384)
O=C(Nc1nnc(SCc2cccc3ccccc23)s1)C1COc2ccccc2O1 (stereo not drawn)	none (no result: H69AR growth 86K, Lung fibro prol, HUVEC prolif 384)
CCOC(=O)c1cnn(-c2cc(C)c3cc(C)cc(C)c3n2)c1N	none (no result: HCT116 PTEN-null, HCT116 bCat-KO)
CC(C)(C)NS(=O)(=O)c1ccc(NC(=O)C(Sc2ccccc2)c2ccccc2)cc1 (stereo not drawn)	HCT116 PTEN-null 1.6, HCT116 bCat-KO 1.6 (no result: H69AR growth 86K, Lung fibro prol, HUVEC prolif 384)
O=C(c1ccccc1)N1CCN(c2ncnc3sc4c(c23)CCC4)CC1	none
CCOCC(O)CNc1ccccc1 (stereo not drawn)	none (no result: H69AR growth 86K, Lung fibro prol, HUVEC prolif 384)
COc1ccc(Cc2nnc(-c3ccc(F)cc3)o2)cc1OC	none
Nc1ccc2nc(-c3cccs3)[nH]c2c1	H69AR growth 86K 22
CC(C)(C)n1nnnc1C(c1cccs1)N(Cc1cccnc1)Cc1ccccc1Cl (stereo not drawn)	H69AR growth 86K 4.0
CCOC(=O)c1snc(C(=O)NC2CCCCC2)c1N	none
Cc1ccc2c(C)c(C(=O)N(Cc3cccs3)C3CCS(=O)(=O)C3)oc2c1 (stereo not drawn)	none
